Laboratory results from ChEMBL document CHEMBL4680120, “Novel anti-Alzheimer phenol-lipoyl hybrids: Synthesis, physico-chemical characterization, and biological evaluation” (Eur J Med Chem, 2020).
Converted amounts (≈) assume the structure as drawn. The source made the active and inactive calls. The calls are words filed in the database; no cut-off is given here.

Assays:
[1] = Solubility of compound in water by HPLC analysis; assay type: physicochemical
[2] = Stability in simulated gastric fluid at pH 1.2 assessed as relative difference measured after 15 mins in presence of pepsin by HPLC analysis; assay type: ADME; details: isolated protein, pH 1.2, 0.25 h
How it was run: (§1)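 Incubation in simulated gastric fluid (pH 1.2, pepsin) or simulated intestinal fluid (pH 6.8, pancreatin). Aliquots deproteinized with ice-cold acetonitrile, centrifuged at 4°C and 12000 rpm for 10 min, filtered, analyzed by HPLC. RD% = (Ci − Cf)/Ci × 100. Stable if RD < 5%. Means of three experiments.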

[3] = Stability in simulated gastric fluid at pH 1.2 assessed as relative difference measured after 30 mins in presence of pepsin by HPLC analysis; assay type: ADME; details: isolated protein, pH 1.2, 0.5 h; how it was run: as §1
[4] = Stability in simulated gastric fluid at pH 1.2 assessed as relative difference measured after 60 mins in presence of pepsin by HPLC analysis; assay type: ADME; details: isolated protein, pH 1.2, 1 h; how it was run: as §1
[5] = Stability in simulated intestinal fluid at pH 6.8 assessed as relative difference measured after 15 mins in presence of pancreatin by HPLC analysis; assay type: ADME; details: simulated gi fluid, pH 6.8, 0.25 h; how it was run: as §1
[6] = Stability in simulated intestinal fluid at pH 6.8 assessed as relative difference measured after 30 mins in presence of pancreatin by HPLC analysis; assay type: ADME; details: simulated gi fluid, pH 6.8, 0.5 h; how it was run: as §1
[7] = Stability in simulated intestinal fluid at pH 6.8 assessed as relative difference measured after 60 mins in presence of pancreatin by HPLC analysis; assay type: ADME; details: simulated gi fluid, pH 6.8, 1 h; how it was run: as §1
[8] = Stability in simulated intestinal fluid at pH 6.8 assessed as relative difference measured after 120 mins in presence of pancreatin by HPLC analysis; assay type: ADME; details: simulated gi fluid, pH 6.8, 2 h; how it was run: as §1
[9] = Stability in simulated intestinal fluid at pH 6.8 assessed as relative difference measured after 180 mins in presence of pancreatin by HPLC analysis; assay type: ADME; details: simulated gi fluid, pH 6.8, 3 h; how it was run: as §1
[10] = Half life in human plasma by HPLC analysis; assay type: ADME, cell-free
How it was run: (§2)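 Compound stock added to human plasma pre-warmed to 37°C and diluted with 0.02 M phosphate buffer (pH 7.4) to 80% plasma. 100 μL samples taken over time, quenched with 200 μL cold acetonitrile, centrifuged, and supernatant analyzed by HPLC. t½ and kobs are means of three experiments.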

[11] = Stability in human plasma assessed as observed rate constant by HPLC analysis; assay type: ADME, cell-free; how it was run: as §2
SH-SY5Y [12] = experiment: Cytotoxicity against human SH-SY5Y cells assessed as reduction in cell viability at 1 to 250 mg/l measured after 48 hrs by MTT assay; assay type: cell-based; details: dose 1-250 mg/L
How it was run: (§3)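 SH-SY5Y cells grown in DMEM/F12 with 10% FBS and differentiated with retinoic acid (10 μM), seeded at 1×10^4 per well and cultured 24 h. Cells were given hybrids at 1–250 mg/L with or without Aβ1-42 (20 μM) for 48 h. MTT (5 mg/mL) added for 4 h at 37°C, DMSO solubilization, read at 570/630 nm. LDH read at 450 nm. Five independent experiments.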

SH-SY5Y [13] = experiment: Neuroprotective activity against amyloid beta (1 to 42)-induced toxicity in human SH-SY5Y cells assessed as increase in cell viability at 1 to 250 mg/l measured after 48 hrs by MTT assay; assay type: functional, cell-based; details: dose 1-250 mg/L; how it was run: as §3
SH-SY5Y [14] = experiment: Neuroprotective activity against amyloid beta (1 to 42)-induced toxicity in human SH-SY5Y cells assessed as increase in cell viability at 1 to 250 mg/l measured after 48 hrs by LDH release assay; assay type: functional, cell-based; details: dose 1-250 mg/L; how it was run: as §3
Erythrocyte = experiment: Antioxidant activity in human RBC assessed as increase in total antioxidant capacity level up to 400 ug/ml measured after 72 hrs relative to control; assay type: functional; details: dose microg/ml <=400

SMILES	solubility [1]	fold change (FC) [2]	fold change (FC) [3]	fold change (FC) [4]	fold change (FC) [5]	fold change (FC) [6]	fold change (FC) [7]	fold change (FC) [8]	fold change (FC) [9]	half-life [10]	K [11]	Activity (SH-SY5Y [12])	Activity (SH-SY5Y [13])	Activity (SH-SY5Y [14])	Activity (Erythrocyte)
O=C(CCCCC1CCSS1)NCCCCNC(=O)Cc1ccc(O)c(O)c1 (centres undefined)	81 µg/mL (≈ 190 µM)	10.37%	37.63%	57.89%	1.5%	20.44%	42.7%	63%	88.91%	1.49 h	0.479 h⁻¹	Non-Toxic	Active	Active	–
COc1ccc(/C=C/C(=O)NCCCCNC(=O)CCCCC2CCSS2)cc1OC (centres undefined)	–	4.67%	8.23%	22.16%	3%	3.64%	11.79%	22.21%	34.75%	36.4 h	0.019 h⁻¹	Non-Toxic	Active	Active	–
O=C(CCCCC1CCSS1)NCCOC(=O)Cc1ccc(O)c(O)c1 (centres undefined)	736 µg/mL (≈ 1840 µM)	12.34%	46.72%	67.34%	2.5%	35.4%	54.62%	70.45%	100%	1.13 h	0.613 h⁻¹	Non-Toxic	Active	Active	–
O=C(CCCCC1CCSS1)NCCOCCOC(=O)Cc1ccc(O)c(O)c1 (centres undefined)	2480 µg/mL (≈ 5600 µM)	45.21%	63.52%	78.9%	3.87%	45.89%	60.78%	89.78%	100%	2.16 h	0.32 h⁻¹	Non-Toxic	Active	Active	–
O=C(CCCCC1CCSS1)NCCNC(=O)Cc1ccc(O)c(O)c1 (centres undefined)	2690 µg/mL (≈ 6740 µM)	0.63%	0.99%	2.74%	1.89%	2.17%	4.02%	3.78%	4.32%	23.1 h	0.031 h⁻¹	Non-Toxic	Active	Active	–
O=C1O[C@H]([C@@H](O)CO)C(O)=C1O [ASCORBIC ACID]	–	–	–	–	–	–	–	–	–	–	–	–	–	–	10.7%
COc1cc(/C=C/C(=O)NCCNC(=O)CCCCC2CCSS2)ccc1O (centres undefined)	23 µg/mL (≈ 54.2 µM)	0.25%	1.28%	3.45%	2.52%	3.01%	5.2%	4.15%	4.8%	57.4 h	0.012 h⁻¹	Non-Toxic	Active	Active	–
